Results: ChEMBL document CHEMBL1141882, “Synthesis and biological testing of purine derivatives as potential ATP-competitive kinase inhibitors” (J Med Chem, 2005)

Key:
[1] = biological target: Mitogen-activated protein kinase 10 (Rattus norvegicus) (UniProt P49187); test: Inhibition of rat c-Jun N-terminal kinase-3 at 30 uM
How it was run: (§1)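 Kinase activity assayed with ATP at 100 µM, deliberately higher than usual assay ATP levels because the inhibitors are assumed ATP-competitive. Results are reported as percent inhibition of each kinase.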

[2] = biological target: RAC-alpha serine/threonine-protein kinase (Homo sapiens) (UniProt P31749); test: Inhibition of human Protein kinase B alpha at 30 uM; how it was run: as §1
Chain of RAC-alpha serine/threonine-protein kinase (Homo sapiens) (P31749 whole entry): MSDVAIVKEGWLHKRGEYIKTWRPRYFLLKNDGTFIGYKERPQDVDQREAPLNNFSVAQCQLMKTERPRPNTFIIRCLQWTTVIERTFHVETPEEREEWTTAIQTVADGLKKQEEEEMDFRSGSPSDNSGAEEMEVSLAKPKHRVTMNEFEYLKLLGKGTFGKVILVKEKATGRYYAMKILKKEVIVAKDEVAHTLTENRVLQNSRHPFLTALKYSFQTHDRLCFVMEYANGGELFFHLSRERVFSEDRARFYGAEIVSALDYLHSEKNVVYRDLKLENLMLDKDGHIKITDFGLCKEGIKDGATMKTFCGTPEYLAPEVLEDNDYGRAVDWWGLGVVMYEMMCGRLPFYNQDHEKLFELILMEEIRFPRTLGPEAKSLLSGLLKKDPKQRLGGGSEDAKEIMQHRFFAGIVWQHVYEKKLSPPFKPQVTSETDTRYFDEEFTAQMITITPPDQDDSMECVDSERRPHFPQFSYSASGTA

[3] = biological target: Mitogen-activated protein kinase 14 (Homo sapiens) (UniProt Q16539); test: Inhibition of human stress-activated protein kinase-2 alpha (p38 MAP-kinase) at 30 uM; how it was run: as §1
Chain of Mitogen-activated protein kinase 14 (Homo sapiens) (Q16539 whole entry): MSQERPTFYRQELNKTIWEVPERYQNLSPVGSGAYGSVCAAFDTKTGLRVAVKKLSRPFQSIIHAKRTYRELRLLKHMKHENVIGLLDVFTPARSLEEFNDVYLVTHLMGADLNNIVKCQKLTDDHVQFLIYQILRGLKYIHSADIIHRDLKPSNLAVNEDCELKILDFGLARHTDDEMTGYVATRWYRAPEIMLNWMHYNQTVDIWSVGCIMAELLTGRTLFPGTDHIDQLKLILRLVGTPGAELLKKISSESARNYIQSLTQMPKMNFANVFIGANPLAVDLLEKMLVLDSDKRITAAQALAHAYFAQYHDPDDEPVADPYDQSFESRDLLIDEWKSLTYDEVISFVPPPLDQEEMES

[4] = biological target: Dual specificity mitogen-activated protein kinase kinase 1 (Homo sapiens) (UniProt Q02750); test: Inhibition of human Mitogen activated protein kinase kinase 1 (MEK1) at 30 uM; how it was run: as §1
Chain of Dual specificity mitogen-activated protein kinase kinase 1 (Homo sapiens) (Q02750 whole entry): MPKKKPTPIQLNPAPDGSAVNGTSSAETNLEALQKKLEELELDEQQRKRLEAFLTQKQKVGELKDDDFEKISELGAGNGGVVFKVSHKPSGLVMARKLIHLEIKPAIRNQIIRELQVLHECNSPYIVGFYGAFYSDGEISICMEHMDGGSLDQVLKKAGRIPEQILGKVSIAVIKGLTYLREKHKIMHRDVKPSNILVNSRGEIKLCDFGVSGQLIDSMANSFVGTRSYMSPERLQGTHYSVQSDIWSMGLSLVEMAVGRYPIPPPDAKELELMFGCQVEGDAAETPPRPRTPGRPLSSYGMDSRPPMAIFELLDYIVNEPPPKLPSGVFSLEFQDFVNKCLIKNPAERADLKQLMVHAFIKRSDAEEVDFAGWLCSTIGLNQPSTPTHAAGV

[5] = biological target: Protein kinase C alpha type (Homo sapiens) (UniProt P17252); test: Inhibition of human Protein kinase C alpha; parameters: concentration or dose not given beside the values; conditions: concentration not given here
[6] = biological target: cAMP-dependent protein kinase (PKA) (Homo sapiens) (UniProt P22694+P17612+P22612); test: Inhibition of human cAMP-dependent protein kinase (PKA); type: protein assay; parameters: concentration or dose not given beside the values; conditions: concentration not given here
[7] = biological target: Ca2+/calmodulin-dependent protein kinase II (CaM kinase II) (Rattus norvegicus) (UniProt P11275+P08413+P15791+P11730); test: Inhibition of rat Calcium/calmodulin-dependent protein kinase type II at 30 uM; type: protein assay; how it was run: as §1
[8] = biological target: Glycogen synthase kinase-3 beta (Homo sapiens) (UniProt P49841); test: Inhibition of human Glycogen synthase kinase-3 beta at 30 uM; how it was run: as §1
[9] = biological target: Mitogen-activated protein kinase 8 (Homo sapiens) (UniProt P45983); test: Inhibition of human c-Jun N-terminal kinase-1 alpha-1 at 30 uM; how it was run: as §1
Chain of Mitogen-activated protein kinase 8 (Homo sapiens) (P45983 whole entry): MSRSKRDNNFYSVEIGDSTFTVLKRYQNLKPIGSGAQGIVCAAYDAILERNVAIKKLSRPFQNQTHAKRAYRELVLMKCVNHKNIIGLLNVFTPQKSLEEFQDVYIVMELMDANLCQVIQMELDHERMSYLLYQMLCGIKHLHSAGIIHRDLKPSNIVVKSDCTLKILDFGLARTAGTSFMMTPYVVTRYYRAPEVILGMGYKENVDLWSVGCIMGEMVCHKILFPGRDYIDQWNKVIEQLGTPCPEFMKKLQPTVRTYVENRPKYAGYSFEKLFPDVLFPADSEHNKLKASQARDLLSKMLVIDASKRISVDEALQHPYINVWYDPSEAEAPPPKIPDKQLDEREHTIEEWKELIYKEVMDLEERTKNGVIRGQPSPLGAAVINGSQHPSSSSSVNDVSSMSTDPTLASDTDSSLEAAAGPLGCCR

[10] = biological target: Mitogen-activated protein kinase 9 (Homo sapiens) (UniProt P45984); test: Inhibition of human c-Jun N-terminal kinase-2 alpha-2 at 30 uM; how it was run: as §1
Chain of Mitogen-activated protein kinase 9 (Homo sapiens) (P45984 whole entry, looked up): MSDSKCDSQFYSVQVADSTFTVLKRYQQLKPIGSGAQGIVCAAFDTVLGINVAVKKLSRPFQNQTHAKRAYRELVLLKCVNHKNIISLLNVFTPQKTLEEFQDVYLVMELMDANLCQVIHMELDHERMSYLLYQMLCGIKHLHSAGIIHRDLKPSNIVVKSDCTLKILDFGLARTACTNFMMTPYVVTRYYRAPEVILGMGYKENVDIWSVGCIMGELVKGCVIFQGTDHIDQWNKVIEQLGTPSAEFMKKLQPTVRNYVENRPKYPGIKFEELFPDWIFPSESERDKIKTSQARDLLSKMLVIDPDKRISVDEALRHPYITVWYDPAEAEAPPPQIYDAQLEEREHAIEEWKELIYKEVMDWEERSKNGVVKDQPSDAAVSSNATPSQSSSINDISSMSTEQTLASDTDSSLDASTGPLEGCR

[11] = biological target: Mitogen-activated protein kinase 1 (Homo sapiens) (UniProt P28482); test: Inhibition of human Mitogen-activated protein kinase 2 at 30 uM; how it was run: as §1
Chain of Mitogen-activated protein kinase 1 (Homo sapiens) (P28482 whole entry): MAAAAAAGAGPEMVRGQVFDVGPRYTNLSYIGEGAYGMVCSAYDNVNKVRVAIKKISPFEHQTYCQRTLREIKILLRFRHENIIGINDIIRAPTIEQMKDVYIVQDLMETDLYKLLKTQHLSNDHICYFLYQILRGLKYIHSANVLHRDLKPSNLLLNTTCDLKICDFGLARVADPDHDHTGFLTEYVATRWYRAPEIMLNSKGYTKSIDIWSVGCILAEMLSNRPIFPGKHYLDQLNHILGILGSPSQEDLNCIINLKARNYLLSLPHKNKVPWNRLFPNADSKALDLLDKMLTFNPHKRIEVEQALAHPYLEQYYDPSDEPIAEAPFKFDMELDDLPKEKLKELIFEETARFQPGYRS

[12] = biological target: Tyrosine-protein kinase Lck (Homo sapiens) (UniProt P06239); test: Inhibition of human lymphocyte protein tyrosine kinase Lck at 30 uM; how it was run: as §1
Chain of Tyrosine-protein kinase Lck (Homo sapiens) (P06239 2-509 limits assumed): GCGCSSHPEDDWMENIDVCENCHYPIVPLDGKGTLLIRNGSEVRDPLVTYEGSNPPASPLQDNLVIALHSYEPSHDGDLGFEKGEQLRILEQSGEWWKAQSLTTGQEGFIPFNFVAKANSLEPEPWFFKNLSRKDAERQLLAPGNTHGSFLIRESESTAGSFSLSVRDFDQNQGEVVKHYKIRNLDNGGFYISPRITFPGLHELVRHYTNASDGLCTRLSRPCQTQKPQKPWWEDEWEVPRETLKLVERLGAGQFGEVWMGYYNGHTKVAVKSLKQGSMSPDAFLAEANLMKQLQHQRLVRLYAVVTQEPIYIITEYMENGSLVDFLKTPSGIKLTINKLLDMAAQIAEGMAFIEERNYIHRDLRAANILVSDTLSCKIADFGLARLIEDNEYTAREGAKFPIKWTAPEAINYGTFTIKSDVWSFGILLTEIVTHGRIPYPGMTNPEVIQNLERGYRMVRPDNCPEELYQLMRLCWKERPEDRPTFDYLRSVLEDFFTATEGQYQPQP

[13] = biological target: RAF proto-oncogene serine/threonine-protein kinase (Homo sapiens) (UniProt P04049); test: Inhibition of human RAF proto-oncogene serine/threonine-protein kinase at 30 uM; how it was run: as §1
Chain of RAF proto-oncogene serine/threonine-protein kinase (Homo sapiens) (P04049 whole entry): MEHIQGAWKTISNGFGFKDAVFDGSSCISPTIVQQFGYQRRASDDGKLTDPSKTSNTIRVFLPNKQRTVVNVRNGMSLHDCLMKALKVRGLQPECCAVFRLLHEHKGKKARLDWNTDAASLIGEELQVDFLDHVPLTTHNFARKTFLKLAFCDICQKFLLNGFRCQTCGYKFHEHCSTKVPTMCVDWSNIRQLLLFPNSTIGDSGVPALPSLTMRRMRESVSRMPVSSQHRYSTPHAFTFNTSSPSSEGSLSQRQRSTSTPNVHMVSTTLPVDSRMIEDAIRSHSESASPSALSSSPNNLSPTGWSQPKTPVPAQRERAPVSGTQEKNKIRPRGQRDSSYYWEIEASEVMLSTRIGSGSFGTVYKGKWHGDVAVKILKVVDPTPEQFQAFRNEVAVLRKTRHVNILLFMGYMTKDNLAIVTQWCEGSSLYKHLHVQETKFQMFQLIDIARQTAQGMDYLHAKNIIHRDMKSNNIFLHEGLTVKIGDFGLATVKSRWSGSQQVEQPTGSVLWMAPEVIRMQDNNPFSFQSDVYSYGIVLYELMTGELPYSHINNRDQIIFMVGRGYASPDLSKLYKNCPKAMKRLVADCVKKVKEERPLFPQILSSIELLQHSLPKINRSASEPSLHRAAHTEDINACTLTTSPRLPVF

[14] = biological target: Rho-associated protein kinase 2 (Homo sapiens) (UniProt O75116); test: Inhibition of human Rho-dependent protein kinase-II at 30 uM

Chain of Mitogen-activated protein kinase 10 (Rattus norvegicus) (P49187 whole entry): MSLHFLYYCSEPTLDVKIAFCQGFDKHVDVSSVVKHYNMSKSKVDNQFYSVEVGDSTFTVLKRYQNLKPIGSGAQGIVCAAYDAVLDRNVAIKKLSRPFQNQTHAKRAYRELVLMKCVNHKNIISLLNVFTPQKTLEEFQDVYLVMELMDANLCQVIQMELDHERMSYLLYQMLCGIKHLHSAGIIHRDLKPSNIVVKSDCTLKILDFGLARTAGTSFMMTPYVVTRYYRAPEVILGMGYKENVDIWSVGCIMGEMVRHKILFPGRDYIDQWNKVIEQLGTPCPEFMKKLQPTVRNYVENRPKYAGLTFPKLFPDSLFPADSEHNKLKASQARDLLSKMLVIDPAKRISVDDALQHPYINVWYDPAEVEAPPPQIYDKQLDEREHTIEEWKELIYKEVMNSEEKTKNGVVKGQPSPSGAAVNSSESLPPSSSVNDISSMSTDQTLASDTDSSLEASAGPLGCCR

Row | Compound | inhibition [1] | inhibition [2] | inhibition [3] | inhibition [4] | inhibition [5] | inhibition [6] | inhibition [7] | inhibition [8] | inhibition [9] | inhibition [10] | inhibition [11] | inhibition [12] | inhibition [13] | inhibition [14]
1 | Fc1ccc(Cn2cnc3c(Sc4ccccc4)ncnc32)cc1 | 0% | 13% | 67% | 1% | 0% | 0% | 0% | 0% | 0% | 0% | 0% | 12% | 0% | 2%
2 | Cn1c(-c2ccccc2)nc2c(-c3ccc(F)cc3)ncnc21 | 12% | 31% | 23% | 5% | 17% | 0% | 5% | 26% | 2% | 8% | 1% | 17% | 24% | 0%
3 | Nc1[nH]cnc2ncnc1-2 | 10% | 0% | 7% | 9% | 6% | 14% | 0% | 0% | 0% | 0% | 17% | 19% | 14% | 28%
4 | Cn1cnc2c(Sc3ccc(F)cc3)ncnc21 | 9% | 0% | 38% | 6% | 7% | 1% | 5% | 0% | 10% | 10% | 12% | 2% | 12% | 6%
5 | Fc1ccc(Cn2cnc3c(Cl)ncnc32)cc1 | 20% | 0% | 10% | 1% | 14% | 0% | 0% | 8% | 0% | 0% | 0% | 0% | 4% | 0%
6 | Cn1cnc2c(/C=C/c3ccccc3)ncnc21 | 8% | 0% | 12% | 0% | 7% | 0% | 4% | 0% | 0% | 0% | 0% | 1% | 8% | 0%
7 | c1ccc(Cc2[nH]cnc3ncnc2-3)cc1 | 30% | 0% | 8% | 3% | 7% | 7% | 2% | 5% | 0% | 0% | 3% | 0% | 9% | 1%
8 | CSc1ccc(-c2nc3c(Sc4ccccc4)ncnc3n2C)cc1 | 0% | 5% | 11% | 4% | 0% | 0% | 0% | 3% | 0% | 1% | 0% | 0% | 5% | 0%
9 | Cn1c(Br)nc2c(Sc3ccccc3)ncnc21 | 0% | 1% | 23% | 0% | 5% | 0% | 0% | 19% | 0% | 0% | 0% | 23% | 0% | 0%
10 | c1ccc(C[n+]2c[nH]c3ncncc32)cc1 | 13% | 9% | 6% | 4% | 18% | 0% | 7% | 13% | 0% | 4% | 7% | 7% | 10% | 7%
11 | Fc1ccc(Nc2[nH]cnc3ncnc2-3)cc1 | 10% | 18% | 30% | 34% | 17% | 40% | 2% | 0% | 13% | 0% | 48% | 42% | 24% | 52%
12 | Cn1cnc2c(Nc3ccc(F)cc3)ncnc21 | 19% | 0% | 13% | 8% | 11% | 0% | 8% | 14% | 5% | 6% | 57% | 9% | 27% | 7%
13 | COc1ncnc2ncn(Cc3ccc(F)cc3)c12 | 30% | 0% | 8% | 3% | 7% | 7% | 2% | 5% | 0% | 0% | 3% | 0% | 9% | 1%
14 | Fc1ccc(Cn2cnc3ncnc(Cl)c32)cc1 | 21% | 0% | 17% | 4% | 13% | 0% | 8% | 0% | 6% | 9% | 1% | 0% | 20% | 7%
15 | c1ccc(Oc2ncnc3[nH]cnc23)cc1 | 0% | 0% | 12% | 1% | 8% | 11% | 0% | 0% | 1% | 1% | 6% | 11% | 3% | 16%
16 | Cn1c(-c2ccc(S(C)(=O)=O)cc2)nc2c(Sc3ccccc3)ncnc21 | 7% | 14% | 36% | 4% | 18% | 11% | 8% | 0% | 1% | 8% | 3% | 16% | 10% | 5%
17 | Clc1ncnc2c1ncn2Cc1ccccc1 | 16% | 0% | 11% | 3% | 17% | 2% | 7% | 0% | 0% | 0% | 0% | 0% | 4% | 3%
18 | Fc1ccc(C[n+]2c[nH]c3ncncc32)cc1 | 12% | 8% | 5% | 0% | 15% | 0% | 5% | 10% | 0% | 0% | 4% | 13% | 7% | 4%
19 | Fc1ccc(Cn2cnc3c(Sc4ccc(F)cc4)ncnc32)cc1 | 0% | 0% | 27% | 3% | 0% | 0% | 0% | 8% | 0% | 0% | 0% | 16% | 0% | 0%
20 | Fc1ccc(CSc2[nH]cnc3ncnc2-3)cc1 | 12% | 6% | 29% | 0% | 4% | – | 3% | 0% | 0% | 0% | 5% | 16% | 47% | 18%
